Article PMC7658932 (ACS Omega, 2020)

How the values were obtained:
[1] = Radiolabeling efficiency/kinetics of chelators with ^90Y; type: physicochemical; details: pH 5.5, RT, TLC, triplicate
Outline: (§1)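 Test compound (20 μg) in Chelex-treated 0.25 M NH4OAc (pH 5.5) was mixed with 90YCl3 or 177LuCl3 (2.22 MBq, 60 μCi, in 0.05 M HCl) using acid-washed, metal-free plasticware. The mixture was shaken at 1000 rpm at RT for 1 h. Aliquots taken at set times were run on silica gel ITLC in acetonitrile/water 3:2 and scanned by radio-TLC. Complex ran at ~50 mm, free radionuclide at ~30 mm.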

[2] = Radiolabeling efficiency/kinetics of chelators with ^177Lu; type: physicochemical; details: 1 min, pH 5.5, RT, TLC, triplicate
Outline: as §1

- radiolabeling efficiency (%) ([1]; 1 min): > 97%
- radiolabeling efficiency (%) ([1]; 10 min): > 99%
- radiolabeling efficiency (%) [2]: > 97%
SMILES: O=C(O)CN1CCN(CCN(CC(=O)O)CC(=O)O)CCN(CC(CCCc2ccc([N+](=O)[O-])cc2)N(CC(=O)O)CC(=O)O)CC1 (stereo not drawn) [3p-C-NEPA, 2-{[2-(4-{2-[Bis(carboxymethyl)amino]-5-(4-nitrophenyl)pentyl}-7-(carboxymethyl)-1,4,7-triazonan-1-yl)ethyl](carboxymethyl)amino}acetic acid]
